Where a chain is given by its changes, count along the chain named.
How the values were obtained:
wild type KDM4A = target: T1, wild type KDM4A (Homo sapiens, UniProt O75164); assay: MALDI demethylase assay, H3K9me3 substrate peptide, wild type enzyme; type: biochemical
T1 sequence (O75164 1-1064): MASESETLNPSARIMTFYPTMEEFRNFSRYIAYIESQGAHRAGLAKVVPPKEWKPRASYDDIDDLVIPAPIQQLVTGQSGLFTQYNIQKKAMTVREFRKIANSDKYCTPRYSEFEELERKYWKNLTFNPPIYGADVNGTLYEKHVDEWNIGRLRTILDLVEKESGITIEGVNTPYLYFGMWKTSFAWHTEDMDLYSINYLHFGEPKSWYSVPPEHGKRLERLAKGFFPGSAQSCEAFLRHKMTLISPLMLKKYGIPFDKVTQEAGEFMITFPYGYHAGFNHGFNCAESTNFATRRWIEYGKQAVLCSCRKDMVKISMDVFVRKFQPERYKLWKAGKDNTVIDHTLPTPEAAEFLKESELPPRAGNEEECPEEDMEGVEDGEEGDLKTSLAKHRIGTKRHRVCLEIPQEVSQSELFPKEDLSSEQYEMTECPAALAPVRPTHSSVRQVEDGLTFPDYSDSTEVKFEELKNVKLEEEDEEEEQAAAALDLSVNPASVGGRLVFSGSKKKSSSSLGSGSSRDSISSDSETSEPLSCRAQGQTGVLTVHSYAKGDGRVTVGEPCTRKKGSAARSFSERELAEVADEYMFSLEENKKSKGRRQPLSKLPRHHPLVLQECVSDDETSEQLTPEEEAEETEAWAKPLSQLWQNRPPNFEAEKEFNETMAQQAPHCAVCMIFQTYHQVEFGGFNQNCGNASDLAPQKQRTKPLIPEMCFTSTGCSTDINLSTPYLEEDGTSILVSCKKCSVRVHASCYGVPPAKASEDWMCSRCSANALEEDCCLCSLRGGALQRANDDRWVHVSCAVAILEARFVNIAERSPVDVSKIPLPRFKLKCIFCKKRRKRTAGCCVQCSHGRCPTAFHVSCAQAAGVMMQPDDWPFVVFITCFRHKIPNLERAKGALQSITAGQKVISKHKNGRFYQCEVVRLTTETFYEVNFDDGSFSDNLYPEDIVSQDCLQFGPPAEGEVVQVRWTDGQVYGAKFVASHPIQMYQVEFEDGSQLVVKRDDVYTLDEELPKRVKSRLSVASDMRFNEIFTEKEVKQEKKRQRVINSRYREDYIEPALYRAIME

KDM4A S288A mutant = target: T2, KDM4A S288A mutant (Homo sapiens, UniProt O75164, S288A); assay: MALDI demethylase assay, H3K9me3 substrate peptide, S288A mutant; type: biochemical
T2 sequence (O75164 1-1064 S288A): T1 sequence (O75164 1-1064) with S288A
Outline: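 KDM4A mutant demethylation of H3K9me3 peptide, read by MALDI-MS and expressed as % inhibition of demethylase activity, with wild type and the four active-site mutants run under the same conditions. The 2KG cofactor was cut from the 1 mM of the initial activity assay to 50 μM, about 3–4-fold above the enzymes' 2KG KM. KM came from an FDH/NAD+-coupled NADH fluorescence assay.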

[1] = scaffold test under the optimized assay conditions (50 μM 2KG), Figure S7
[2] = 100 μM compound, 50 μM 2KG, MALDI-MS

Row | inhibition of demethylase activity (wild type KDM4A; [1]) | inhibition of demethylase activity (KDM4A S288A mutant; [1]) | inhibition of demethylase activity (wild type KDM4A; [2]) | inhibition of demethylase activity (KDM4A S288A mutant; [2]) | Structure (SMILES)
1 | inhibited | inhibited |  |  | O=C(O)c1ccc(O)c2ncccc12 [IOX1, 5-carboxy-8-hydroxyquinone]
2 | inhibited | inhibited | significantly inhibited | significantly inhibited | O=C(O)CNC(=O)C(=O)O [compound 2, N-oxalylglycine]

Reference: PMC6570502 (Chembiochem : a European journal of chemical biology, 2019)
